IC50, TP and K obs data for 36 compounds are collected here from ChEMBL document CHEMBL1143652, “Joys of molecules. 2. Endeavors in chemical biology and medicinal chemistry” (J Med Chem, 2005).

Assay [1] deals with 1A9/ptx-10. Nature of the assay: (§1) Inhibitory concentration against beta-tubulin mutant 1A9PTX10 cell growth. Type of assay: functional, cell-based. The settings on record: Homo sapiens.
Assay [2] relates to 1A9. Nature of the assay: Inhibitory concentration against ovarian carcinoma 1A9 cell growth. Type of assay: functional, cell-based. Conditions: Homo sapiens.
Assay [3] deals with 1A9/ptx-22. Nature of the assay: (§2) Inhibitory concentration against beta-tubulin mutant 1A9PTX22 cell line. In kind it is functional, cell-based. Conditions: Homo sapiens.
Assay [4] deals with 1A9/ptx-22. Described as §2. In kind it is functional, cell-based. The settings on record: Homo sapiens. This is another data set of the same source.
Assay [5] relates to 1A9/ptx-10. The assay is described as §1. Type of assay: functional, cell-based. Conditions: Homo sapiens. This is another data set of the same source.
Assay [6] deals with Tubulin beta-4B chain (Homo sapiens) (UniProt P68371). Nature of the assay: Percent […] of tubulin by the compound. Type of assay: functional. The method in brief:
(§3)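 Tubulin polymerization was read as percent polymerization, with test drug at 100 µM and a 90 min incubation.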

Assay [7] addresses Somatostatin receptor. The experiment in a line: Binding affinity for SRIF (somatostatin) receptor. Type of assay: protein assay.
In assay [8] the test system is Nucleic Acid. Nature of the assay: Binding affinity towards DNA extracted from MOLT-4 cells. The settings on record: Homo sapiens. Type of assay: cell-free.
The target in assay [9] is Tubulin beta-4B chain (Homo sapiens) (UniProt P68371). Nature of the assay: (§4) Tubulin polymerization at a concentration of 100 uM incubated for 90 minutes. Summed up: as §3
Assay [10] shares this target. Described as §4. In kind it is functional. Summed up: as §3

Chain of Tubulin beta-4B chain (Homo sapiens) (P68371 whole entry): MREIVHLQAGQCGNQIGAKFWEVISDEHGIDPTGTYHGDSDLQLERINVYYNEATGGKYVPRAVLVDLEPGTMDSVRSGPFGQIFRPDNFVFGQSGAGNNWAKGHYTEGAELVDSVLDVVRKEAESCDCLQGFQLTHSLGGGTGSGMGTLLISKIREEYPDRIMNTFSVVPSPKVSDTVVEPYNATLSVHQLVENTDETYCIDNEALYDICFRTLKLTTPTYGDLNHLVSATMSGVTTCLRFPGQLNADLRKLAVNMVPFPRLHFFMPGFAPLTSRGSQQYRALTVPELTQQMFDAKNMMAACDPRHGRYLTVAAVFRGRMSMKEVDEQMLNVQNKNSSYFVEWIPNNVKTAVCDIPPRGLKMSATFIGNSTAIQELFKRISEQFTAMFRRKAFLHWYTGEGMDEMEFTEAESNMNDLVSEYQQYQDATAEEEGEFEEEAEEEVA

As for `C/C(=C\c1csc(C)n1)[C@@H]1C[C@@H]2O[C@@H]2CCC[C@H](C)[C@H](O)[C@@H](C)C(=O)C(C)(C)[C@@H](O)CC(=O)O1` [EPOTHILONE A], the IC50 – broadly, the concentration at which inhibition is half-maximal – was 20 nM in assay [1]; 2.2 nM in assay [2]; 5.9 nM in [3]; 5.9 nM in assay [4]; 20 nM in [5]. Besides, the TP in [6] is 76%.

Consider `NCCCCCOCC1CC(OCc2ccccc2)C(OCc2ccccc2)C(OCCc2cc3ccccc3[nH]2)O1` (stereo not drawn), for which the IC50 in assay [7] was found to be 47000 nM.

Regarding `C/C(=C\c1ccc(C)cn1)[C@@H]1C[C@@H]2C[C@H]2CCC[C@H](C)[C@H](O)[C@@H](C)C(=O)C(C)(C)CCC(=O)O1`, the half-maximal inhibitory concentration (IC50) in assay [1] is 5.9 nM; in assay [2] it was 0.6 nM; in assay [3], 1.4 nM; in [4] it was 1.4 nM; in [5] it was 5.9 nM.

Turning to `C/C(=C\c1ncccc1C)[C@@H]1C[C@@H]2O[C@]2(C)CCC[C@H](C)[C@H](O)[C@@H](C)C(=O)C(C)(C)[C@@H](O)CC(=O)O1`, the IC50 in assay [1], in [2], in [3], in [4] and in [5] was over 300 nM throughout. The TP in [6] was 0%.

Regarding `CCNC1COC(OC2C(OC)OC(C)C(NOC3CC(O)C(SC(=O)c4c(C)cc(OC5OC(C)C(O)C(OC)C5O)c(OC)c4OC)C(C)O3)C2O)CC1OC` (stereo not drawn), in assay [8], the K obs came to 180 µM.

The compound `CCNC1COC(OC2C(OC)OC(C)C(NOC3CC(O)C(SC(=O)c4c(C)c(Br)c(OC5OC(C)C(O)C(OC)C5O)c(OC)c4OC)C(C)O3)C2O)CC1OC` (stereo not drawn) returned a K obs in [8] of 10 µM.

In the case of `CCNC1COC(OC2C(OC)OC(C)C(NOC3CC(O)C(SC(=O)c4c(C)c(I)c(OC5OC(C)C(O)C(OC)C5O)c(OC)c4OC)C(C)O3)C2O)CC1OC` (stereo not drawn), the K obs in [8] came out at 4.1 µM.

Consider `C/C(=C\c1csc(C)n1)[C@@H]1C[C@@H]2O[C@]2(CF)CCC[C@H](C)[C@H](O)[C@@H](C)C(=O)C(C)(C)[C@@H](O)CC(=O)O1`, for which the IC50 was 0.4 nM in assay [1]; 0.2 nM in assay [2]; 0.2 nM in [3]; 0.2 nM in assay [4]; 0.4 nM in assay [5]. This compound also registered a TP in assay [6] of 93%.

On to `NCCCCCCOCC1OC(OCCc2cc3ccccc3[nH]2)C(OCc2ccccc2)CC1OCc1ccccc1` (stereo not drawn), for which the IC50 in assay [7] was determined as 6600 nM.

Regarding `CCNC1COC(OC2C(O[C@H]3C#C/C=C\C#C[C@@](C)(O)C(=C/CSSSC)/C3=C(\NC(=O)OC)C(C)=O)OC(C)C(NOC3CC(O)C(SC(=O)c4c(C)c(I)c(OC5OC(C)C(O)C(OC)C5O)c(OC)c4OC)C(C)O3)C2O)CC1OC` (stereo partly drawn), the K obs in assay [8] was determined as 0.135 µM.

For the compound `C/C(=C\c1ccccn1)[C@@H]1C[C@@H]2O[C@]2(C)CCC[C@H](C)[C@H](O)[C@@H](C)C(=O)C(C)(C)[C@@H](O)CC(=O)O1`, the half-maximal inhibitory concentration (IC50) stood at 1 nM in assay [1]; 0.1 nM in assay [2]; 0.15 nM in [3]; 0.15 nM in assay [4]; 1 nM in [5]. In assay [6], this compound yielded a TP of 79.5%.

For the compound `C/C(=C\c1ccc(C)cn1)[C@@H]1C[C@@H]2O[C@]2(C)CCC[C@H](C)[C@H](O)[C@@H](C)C(=O)C(C)(C)[C@@H](O)CC(=O)O1`, the half-maximal inhibitory concentration (IC50) in assay [1] amounted to 0.6 nM; in [2], 0.15 nM; in [3] it was 0.15 nM; in assay [4] it was 0.15 nM; in assay [5] it was 0.6 nM. For the same compound, the TP in assay [6] amounted to 92%.

As to `C/C(=C\c1csc(C)n1)[C@@H]1C[C@@H]2C[C@H]2CCC[C@H](C)[C@H](O)[C@@H](C)C(=O)C(C)(C)CCC(=O)O1`, the IC50 in assay [1] amounted to 17.2 nM; in [2], 10.1 nM; in [3], 4.7 nM; in assay [4], 4.7 nM; in assay [5], 17.2 nM.

For `C/C(=C\c1cccc(C)n1)[C@@H]1C[C@@H]2O[C@]2(C)CCC[C@H](C)[C@H](O)[C@@H](C)C(=O)C(C)(C)[C@@H](O)CC(=O)O1`, the concentration for half-maximal inhibition (IC50) in assay [1] is 72 nM; in [2], 9 nM; in assay [3], 18 nM; in assay [4] it was 18 nM; in assay [5], 72 nM. In [6], this compound showed a TP of 45%.

Regarding `NCCCCCOC[C@@H]1O[C@@H](OCCc2cc3ccccc3[nH]2)[C@@H](OCc2ccccc2)[C@@H](OCc2ccccc2)[C@@H]1OCc1ccccc1`, the 50% inhibitory concentration (IC50) in assay [7] was determined as 15000 nM.

For `CSc1nc(/C=C(\C)[C@@H]2C[C@@H]3C[C@@]3(C)CCC[C@H](C)[C@H](O)[C@@H](C)C(=O)C(C)(C)CCC(=O)O2)cs1`, the 50% inhibitory concentration (IC50) came to 5.7 nM in [1]; 3.5 nM in assay [2]; 11.5 nM in assay [3]; 11.5 nM in assay [4]; 5.7 nM in assay [5].

As to `OCCCCCCNCC1OC(OCCc2cc3ccccc3[nH]2)C(OCc2ccccc2)C(OCc2ccccc2)C1OCc1ccccc1` (stereo not drawn), in [7], the IC50 was 5100 nM.

Take `C/C(=C\c1csc(C)n1)[C@@H]1C[C@@H]2O[C@]2(C)CCC[C@H](C)[C@H](O)[C@@H](C)C(=O)C(C)(C)[C@@H](O)CC(=O)O1` [PATUPILONE]: the IC50 in assay [1] was found to be 1 nM; in assay [2], 0.13 nM; in assay [3] it was 0.31 nM; in [4] it was 0.31 nM; in assay [5] it was 1 nM. Also, in [6], the TP turned out to be 98%.

Consider `NCCCCCCOC[C@@H]1O[C@@H](OCCc2cc3ccccc3[nH]2)[C@@H](OCc2ccccc2)[C@@H](OCc2ccccc2)[C@@H]1OCc1ccccc1`, for which the IC50 in assay [7] stood at 11000 nM.

In the case of `CCNC1COC(OC2C(OC)OC(C)C(NOC3CC(O)C(SC(=O)c4c(C)c(C)c(OC5OC(C)C(O)C(OC)C5O)c(OC)c4OC)C(C)O3)C2O)CC1OC` (stereo not drawn), in [8], the K obs amounted to 38 µM.

Turning to `CSc1nc(/C=C(\C)[C@@H]2C[C@@H]3O[C@]3(C)CCC[C@H](C)[C@H](O)[C@@H](C)C(=O)C(C)(C)[C@@H](O)CC(=O)O2)cs1`, the IC50 in assay [1] is 0.26 nM; in [2], 0.17 nM; in assay [3], 0.25 nM; in assay [4], 0.25 nM; in assay [5], 0.26 nM.

Turning to `CCNC1COC(OC2C(OC)OC(C)C(NOC3CC(O)C(SC(=O)c4c(C)c(F)c(OC5OC(C)C(O)C(OC)C5O)c(OC)c4OC)C(C)O3)C2O)CC1OC` (stereo not drawn), the K obs in assay [8] is 44 µM.

Turning to `OCCCCCNCC1OC(OCCc2cc3ccccc3[nH]2)C(OCc2ccccc2)C(OCc2ccccc2)C1OCc1ccccc1` (stereo not drawn), the half-maximal inhibitory concentration (IC50) in [7] is 14000 nM.

For the compound `C/C(=C\c1csc(C)n1)[C@@H]1C[C@@H]2C[C@@]2(C)CCC[C@H](C)[C@H](O)[C@@H](C)C(=O)C(C)(C)CCC(=O)O1`, the concentration for half-maximal inhibition (IC50) in assay [1] worked out at 52 nM; in assay [2] it was 15 nM; in assay [3], 5 nM; in assay [4], 5 nM; in assay [5] it was 52 nM.

In turn, `CCNC1COC(OC2C(OC)OC(C)C(NOC3CC(O)C(SC(=O)c4c(C)c(Cl)c(OC5OC(C)C(O)C(OC)C5O)c(OC)c4OC)C(C)O3)C2O)CC1OC` (stereo not drawn) returned a K obs in assay [8] of 32 µM.

As for `CSc1nc(/C=C(\C)[C@@H]2C[C@@H]3C[C@H]3CCC[C@H](C)[C@H](O)[C@@H](C)C(=O)C(C)(C)CCC(=O)O2)cs1`, the half-inhibitory concentration (IC50) amounted to 3.2 nM in [1]; 1.2 nM in assay [2]; 0.8 nM in assay [3]; 0.8 nM in assay [4]; 3.2 nM in assay [5].

Consider `C/C(=C\c1ccc(C)cn1)[C@@H]1C[C@@H]2C[C@@H]2CCC[C@H](C)[C@H](O)[C@@H](C)C(=O)C(C)(C)[C@@H](O)CC(=O)O1`, for which the IC50 in assay [1] came to 19.2 nM; in [2], 2.5 nM; in assay [3] it was 4.22 nM; in assay [4], 4.22 nM; in [5] it was 19.2 nM.

As to `OCCCCCCNCC1OC(OCCc2cc3ccccc3[nH]2)C(OCc2ccccc2)CC1OCc1ccccc1` (stereo not drawn), the 50% inhibitory concentration (IC50) in assay [7] was found to be 34000 nM.

As for `C/C(=C\c1csc(C)n1)[C@@H]1C[C@@H]2C[C@@H]2CCC[C@H](C)[C@H](O)[C@@H](C)C(=O)C(C)(C)[C@@H](O)CC(=O)O1`, the half-maximal inhibitory concentration (IC50) was determined as 9 nM in assay [1]; 0.25 nM in assay [2]; 2 nM in assay [3]; 2 nM in assay [4]; 9 nM in assay [5].

For the compound `CSc1nc(/C=C(\C)[C@@H]2C/C=C\CCC[C@H](C)[C@H](O)[C@@H](C)C(=O)C(C)(C)[C@@H](O)CC(=O)O2)cs1`, the half-maximal inhibitory concentration (IC50) turned out to be 22 nM in assay [1]; 9 nM in assay [2]; 28 nM in assay [3]; 28 nM in [4]; 22 nM in [5]. In assay [6], this compound showed a TP of 92%.

In turn, `NCCCCCOCC1OC(OCCc2cc3ccccc3[nH]2)C(OCc2ccccc2)CC1OCc1ccccc1` (stereo not drawn) returned a half-inhibitory concentration (IC50) in assay [7] of 8400 nM.

Turning to `OCCCCCNCC1OC(OCCc2cc3ccccc3[nH]2)C(OCc2ccccc2)CC1OCc1ccccc1` (stereo not drawn), the concentration for half-maximal inhibition (IC50) in assay [7] turned out to be 10000 nM.

As for `C/C(=C\c1ccc(C)cn1)[C@@H]1C[C@@H]2C[C@@]2(C)CCC[C@H](C)[C@H](O)[C@@H](C)C(=O)C(C)(C)CCC(=O)O1`, the IC50 in assay [1] stood at 10.9 nM; in [2], 1.74 nM; in [3], 5.6 nM; in assay [4], 5.6 nM; in assay [5], 10.9 nM.

As to `C/C(=C\c1cc(C)ccn1)[C@@H]1C[C@@H]2O[C@]2(C)CCC[C@H](C)[C@H](O)[C@@H](C)C(=O)C(C)(C)[C@@H](O)CC(=O)O1`, the IC50 came to 0.36 nM in assay [1]; 0.1 nM in [2]; 0.1 nM in [3]; 0.1 nM in assay [4]; 0.36 nM in assay [5]. Besides, the TP in assay [6] worked out at 90.3%.

As for `CO[C@]12C=C[C@](C)(O1)[C@@H](OC(=O)/C=C/c1csc(C)n1)C[C@H]1C(C)=CC[C@H](C(C)C)[C@H]1/C=C\2COC1OCC(O)C(O)C1OC(C)=O` (stereo partly drawn), the TP in assay [9] and in assay [10] was 56% each time.

As to `NCCCCCOCC1OC(OCCc2cc3ccccc3[nH]2)CC(OCc2ccccc2)C1OCc1ccccc1` (stereo not drawn), the IC50 in assay [7] is 35000 nM.
